Results pooled from the literature.
Each line is one published result; the experiments were not run side by side.
Target: cGMP-dependent protein kinase 1 (PRKG1, Homo sapiens, UniProt Q13976)
Residues used in one study (Q13976 1-671): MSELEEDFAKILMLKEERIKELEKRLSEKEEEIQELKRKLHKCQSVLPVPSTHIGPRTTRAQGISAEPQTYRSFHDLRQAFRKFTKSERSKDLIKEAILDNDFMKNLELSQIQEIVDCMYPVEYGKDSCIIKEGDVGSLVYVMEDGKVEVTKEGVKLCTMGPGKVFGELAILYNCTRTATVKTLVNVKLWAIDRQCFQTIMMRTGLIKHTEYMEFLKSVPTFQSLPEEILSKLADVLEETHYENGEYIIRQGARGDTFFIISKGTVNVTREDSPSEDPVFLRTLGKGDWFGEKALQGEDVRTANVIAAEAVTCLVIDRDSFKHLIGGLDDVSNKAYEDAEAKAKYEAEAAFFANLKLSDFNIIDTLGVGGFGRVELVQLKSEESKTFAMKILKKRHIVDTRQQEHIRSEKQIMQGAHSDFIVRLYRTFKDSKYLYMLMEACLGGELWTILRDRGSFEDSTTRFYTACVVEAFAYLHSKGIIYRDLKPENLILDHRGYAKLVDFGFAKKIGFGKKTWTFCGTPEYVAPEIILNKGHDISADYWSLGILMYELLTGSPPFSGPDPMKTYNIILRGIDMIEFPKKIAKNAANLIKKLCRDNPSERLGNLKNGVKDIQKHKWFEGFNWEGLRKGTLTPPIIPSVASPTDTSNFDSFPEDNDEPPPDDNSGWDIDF

| SMILES | test | setting | remaining binding |
| --- | --- | --- | --- |
| CN([C@@H]1CCc2c(CC(=O)O)c3cc(S(C)(=O)=O)ccc3n2C1)S(=O)(=O)c1ccc(F)cc1 | cell-free assay, competition with immobilised ligand | 1 µM | 95% |
| O=C(NCCCN1CCOCC1)c1ccc(Nc2ncc(Cl)c(-c3ccc(Cl)s3)n2)cc1 | binding, competition with immobilised ligand | 1 µM | 100% |
| CN(C)c1nccc(-c2cnn3ncccc23)n1 | binding | 1 µM | 100% |
| O=C(N[C@H]1CCCCC/C=C\C2C[C@@]2(C(=O)O)NC(=O)[C@@H]2C[C@@H](Oc3ccncc3)CN2C1=O)OC1CCCC1 (stereo partly drawn) | binding, competition with immobilised ligand | 1 µM | 100% |
| O=C(NCC1CCOCC1)c1n[nH]cc1NC(=O)c1c(F)cccc1F | binding, competition with immobilised ligand | 1 µM | 100% |
| CC1CCCN1c1nccc(-c2cnn3ncccc23)n1 (stereo not drawn) | binding | 1 µM | 89% |
| c1cncc(-c2cccc(Nc3nccc(NC4CCCCC4)n3)c2)c1 | binding, competition with immobilised ligand | 10 µM | 100% |
| N[C@@H]1CCN(c2nccc(-c3cnn4ncccc34)n2)C1 | binding | 1 µM | 100% |
| Cc1c(C(=O)O)cc(-c2ccc(C3CCNCC3)cc2)c2ccc(-c3ccc(C(F)(F)F)cc3)cc12 | binding, competition with immobilised ligand | 1 µM | 97% |
| Cc1cnc(Nc2ccc(C(=O)N3CCC(N4CCCC4)CC3)cc2)nc1-c1cc2ccccc2s1 | binding, competition with immobilised ligand | 1 µM | 100% |
| CN(CCCC(F)(F)F)c1nccc(-c2cnn3ncccc23)n1 | binding | 1 µM | 100% |
| C[C@@]1(Cc2ccc(C#N)cc2)C(=O)N(c2cc(Cl)cc(Cl)c2)c2ncc(C(=O)NC3(c4nc(C5CCC5)no4)CC3)n21 | cell-free assay, competition with immobilised ligand | 1 µM | 100% |
| FC(F)(F)Oc1cccc(-c2cnc3ccc(-c4ccncc4)nn23)c1 | cell-free assay, competition with immobilised ligand | 5 µM | 98% |
| O=C(c1ccc(Nc2ncc(Cl)c(-c3ccc(Cl)s3)n2)cc1)N1CCC(N2CCCC2)CC1 | binding, competition with immobilised ligand | 1 µM | 100% |
| COc1cnc(Nc2cccc(S(N)(=O)=O)c2)nc1N1CCN(c2ccccc2)CC1 | binding, competition with immobilised ligand | 1 µM | 100% |
| Cc1c[nH]c2nccc(Oc3c(F)cc(Nc4cc(Cl)nc(N)n4)cc3F)c12 | cell-free assay, competition with immobilised ligand | 0.1 µM | 49% |
| Nc1ncc2c(n1)-c1c([nH]c3ccc(C#CC4CC4)cc13)CCCC2 | binding, competition with immobilised ligand | 1 µM | 86% |
| C[C@H]1CCN(c2nccc(-c3cnn4ncccc34)n2)C1 | binding | 1 µM | 98% |
| CC1=C(C#N)[C@@H](c2ccc3[nH]nc(C)c3c2)C(C#N)=C(c2ccc(Cl)cc2)N1 | cell-free assay, competition with immobilised ligand | 1 µM | 86.9% |
| COc1ccnn2ncc(-c3ccnc(N(C)C)n3)c12 | binding | 1 µM | 100% |
| COc1cnc(Nc2cccc(S(N)(=O)=O)c2)nc1N1CCN(c2ccccc2)C(=O)C1 | binding, competition with immobilised ligand | 1 µM | 100% |
